Results from ChEMBL document CHEMBL2062429, “Structure-based design, synthesis, and biological evaluation of dihydroquinazoline-derived potent β-secretase inhibitors” (Bioorg Med Chem Lett, 2012).

Legend:
Beta-secretase 1 = Beta-secretase 1 (Homo sapiens, UniProt P56817); test: Inhibition of recombinant beta-secretase 1
[1] = Inhibition of beta-secretase in neuroblastoma cells assessed as inhibition of amyloid beta production; assay type: cell-based; conditions: Homo sapiens
Summary of the method: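 Cell-based assay in neuroblastoma cells. IC50 is reported as an average value.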

Sequence of Beta-secretase 1 (P56817 whole entry): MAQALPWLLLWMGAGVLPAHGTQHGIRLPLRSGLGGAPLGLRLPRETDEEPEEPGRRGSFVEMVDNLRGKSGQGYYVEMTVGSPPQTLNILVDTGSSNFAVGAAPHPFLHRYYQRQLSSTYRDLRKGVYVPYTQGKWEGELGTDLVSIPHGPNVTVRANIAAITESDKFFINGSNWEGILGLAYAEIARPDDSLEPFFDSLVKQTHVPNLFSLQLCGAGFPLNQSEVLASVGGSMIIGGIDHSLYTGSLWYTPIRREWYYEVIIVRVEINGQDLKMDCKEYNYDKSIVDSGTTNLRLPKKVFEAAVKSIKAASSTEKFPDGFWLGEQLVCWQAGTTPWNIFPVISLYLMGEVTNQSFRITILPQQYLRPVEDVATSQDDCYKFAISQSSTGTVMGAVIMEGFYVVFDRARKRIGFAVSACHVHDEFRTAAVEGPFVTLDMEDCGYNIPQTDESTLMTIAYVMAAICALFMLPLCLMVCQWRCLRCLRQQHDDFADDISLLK

Row | Ki (Beta-secretase 1) [nM] | IC50 [1] [nM] | SMILES
1 | 13 | 21 | COCc1nc(CN(C(=O)CC[C@@H](C2CCCCC2)N2Cc3cc(Oc4ccccc4)ccc3N=C2N)C2CCCCC2)cs1
2 | 79 | 390 | Cc1nc(CN(C(=O)CC[C@@H](C2CCCCC2)N2Cc3cc(Oc4ccccc4)ccc3N=C2N)C2CCCCC2)cs1
3 | 11 | 23 | Cn1cc(CN(C(=O)CC[C@@H](C2CCCCC2)N2Cc3cc(Oc4ccccc4)ccc3N=C2N)C2CCCCC2)cn1
4 | 104 |  | Cc1nc(C(C)N(C(=O)CC[C@@H](C2CCCCC2)N2Cc3cc(Oc4ccccc4)ccc3N=C2N)C2CCCCC2)cs1 (stereo partly drawn)
5 | 1460 |  | Cc1nc(CN(C(=O)OC[C@@H](C2CCCCC2)N2Cc3cc(Oc4ccccc4)ccc3N=C2N)C2CCCCC2)cs1
6 | 39 | 51 | Cc1[nH]ncc1CN(C(=O)CC[C@@H](C1CCCCC1)N1Cc2cc(Oc3ccccc3)ccc2N=C1N)C1CCCCC1
7 | 106 |  | Cc1nc(CCN(C(=O)CC[C@@H](C2CCCCC2)N2Cc3cc(Oc4ccccc4)ccc3N=C2N)C2CCCCC2)cs1
8 | 144 |  | CC(C)c1nc(CN(C(=O)CC[C@@H](C2CCCCC2)N2Cc3cc(Oc4ccccc4)ccc3N=C2N)C2CCCCC2)cs1
9 |  | 71 | CN(C(=O)CC[C@@H](C1CCCCC1)N1Cc2cc(Oc3ccccc3)ccc2N=C1N)C1CCCCC1

Continued, compound first:

Row | SMILES | Ki (Beta-secretase 1) [nM] | IC50 [1] [nM]
10 | CN(C(=O)OC[C@@H](C1CCCOC1)N1Cc2cc(Oc3ccccc3)ccc2N=C1N)C1CCCCC1 (mixture of isomers) | 104 | 1100
11 | NC1=Nc2ccc(Oc3ccccc3)cc2CN1[C@@H](CCC(=O)N(Cc1cn[nH]c1)C1CCCCC1)C1CCCCC1 | 23 | 
12 | CN(C(=O)CC[C@@H]([C@H]1CCCOC1)N1Cc2cc(Oc3ccccc3)ccc2N=C1N)C1CCCCC1 | 122 | 
13 | NC1=Nc2ccc(Oc3ccccc3)cc2CN1[C@@H](COC(=O)NC1CCCCC1)C1CCCCC1 | 60 | 
14 | CN(C(=O)OC[C@@H](C1CCCCC1)N1Cc2cc(Oc3ccccc3)ccc2N=C1N)C1CCCCC1 | 37.5 | 
15 | CN(C(=O)OC[C@@H](c1ccccc1)N1Cc2cc(Oc3ccccc3)ccc2N=C1N)C1CCCCC1 | 783 | 3400
16 | CN(C(=O)CC[C@@H](c1ccccc1)N1Cc2cc(Oc3ccccc3)ccc2N=C1N)C1CCCCC1 | 164 | 482
